Columns and labels:
THP-1 [1] = test: Hoechst 33342 nuclear morphological analysis of apoptosis; assay type: cell-based; conditions: Homo sapiens, THP-1, 24 h, read-out: AP50 (50% induction of apoptosis), Hoechst 33342 staining (Hoe)
How it was run: (§1)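 Seeded at 0.5 x 10⁶ cells/well in 12-well plates and treated 24 h. Cells were pelleted (400 g, 5 min, 4 °C), washed in PBS, fixed in 4% paraformaldehyde, cytospun, air-dried, then stained with 10 μg/ml Hoechst 33342 for 10 min in the dark. Fluorescence microscopy: 200 cells counted, scored by condensed/intense nuclei, shrinkage, blebbing and apoptotic bodies. % apoptotic nuclei calculated. AP50 = concentration giving 50% apoptotic cells.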

CCRF-CEM [2] = test: CellTiter-Glo luminescent cell viability assay; assay type: cell-based, human; conditions: 24 h, doses 0, 2, 10, 50, 250, 500 µM, p<0.05
How it was run: (§2)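 Cells grown in RPMI 1640 with 10% FBS, 1.5 mM L-glutamine and penicillin/streptomycin at 37 °C, 5% CO2. Seeded at 2.5 x 10³ cells/well and exposed 24 h to ethanol-dissolved test compound (0, 2, 10, 50, 250, 500 µM) with 0.1% ethanol vehicle. ATP luminescence normalized to vehicle (100%). IC50 taken from linear regression. Lowest significant dose set by one-way ANOVA/Tukey, p<0.05. Triplicates, three independent experiments.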

K562 [3] = test: Cell cycle analysis, propidium iodide flow cytometry; assay type: cell-based, human; conditions: K562, IC50 dose, 24 h; vehicle control G2/M = 13.6%
How it was run: (§3)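 Seeded at 0.5 x 10^6 cells per well in 12-well plates and treated 24 h at the IC50 concentration of each test compound from CellTiter-Glo. Cells were pelleted (400 g, 5 min), PBS-washed and fixed in 80% ethanol overnight at -20 °C. Staining used 50 µg/mL PI plus RNase overnight at 4 °C.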

K562 [4] = test: Hoechst 33342 nuclear morphological analysis of apoptosis; assay type: cell-based; conditions: Homo sapiens, K562, 24 h, read-out: AP50 (50% induction of apoptosis), Hoechst 33342 staining (Hoe)
How it was run: as §1

HL60 = test: as above; assay type: cell-based; conditions: Homo sapiens, HL-60, 24 h, read-out: AP50 (50% induction of apoptosis), Hoechst 33342 staining (Hoe)
How it was run: as §1

non-tumor cells (CD34+) [5] = test: NucView caspase 3 activity assay by flow cytometry; assay type: cell-based; conditions: 24 h
JURKAT [6] = test: NucView caspase 3 activity assay by flow cytometry; assay type: cell-based, human; conditions: 24 h
How it was run: (§4)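 Seeded at 0.5 x 10⁶ cells/well and treated 24 h, with series of 0–50 or 0–250 µM depending on compound. Normalized to vehicle (0% apoptosis). Mean ± STD, three independent experiments in triplicate. One-way ANOVA/Tukey, p<0.05. AP50 = concentration giving 50% apoptotic cells.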

K562 [7] = test: CellTiter-Glo luminescent cell viability assay; assay type: cell-based, human; conditions: K562, 24 h, doses 0, 2, 10, 50, 250, 500 µM, p<0.05
How it was run: as §2

non-tumor cells (CD34+) [8] = test: Hoechst 33342 nuclear morphological analysis of apoptosis; assay type: cell-based; conditions: 24 h, read-out: AP50 (50% induction of apoptosis), Hoechst 33342 staining (Hoe)
How it was run: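 CD34+ cells treated 24 h across the IC25–IC50 range, then pelleted (400 g, 4 °C) and fixed in 4% paraformaldehyde/PBS. Cytospins were air-dried and stained with 10 μg/ml Hoechst 33342 for 10 min in the dark, then viewed by fluorescence microscopy. 200 cells were scored per sample as % apoptotic nuclei (shrinkage, blebbing, chromatin condensation, apoptotic bodies). AP50 = concentration giving 50% apoptosis.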

MOLT-3 [9] = test: Hoechst 33342 nuclear morphological analysis of apoptosis; assay type: cell-based; conditions: Homo sapiens, MOLT-3, 24 h, read-out: AP50 (50% induction of apoptosis), Hoechst 33342 staining (Hoe)
How it was run: as §1

KG1a [10] = test: Cell cycle analysis, propidium iodide flow cytometry; assay type: cell-based, human; conditions: IC50 dose, 24 h, vehicle control G2/M = 18.7%
How it was run: as §3

[11] = test system: non-tumor cord blood (CD34+) cells; test: CellTiter-Glo luminescent cell viability assay; assay type: cell-based; conditions: 24 h
How it was run: as §2

U937 [12] = test: Hoechst 33342 nuclear morphological analysis of apoptosis; assay type: cell-based; conditions: Homo sapiens, U-937, 24 h, read-out: AP50 (50% induction of apoptosis), Hoechst 33342 staining (Hoe)
How it was run: as §1

U937 [13] = test: NucView caspase 3 activity assay by flow cytometry; assay type: cell-based, human
How it was run: as §4

KG1a [14] = test: Hoechst 33342 nuclear morphological analysis of apoptosis; assay type: cell-based; conditions: Homo sapiens, KG-1a, 24 h, read-out: AP50 (50% induction of apoptosis), Hoechst 33342 staining (Hoe)
How it was run: as §1

KG1a [15] = test: CellTiter-Glo luminescent cell viability assay; assay type: cell-based, human; conditions: 24 h
How it was run: as §2

THP-1 [16] = test: NucView caspase 3 activity assay by flow cytometry; assay type: cell-based, human
How it was run: as §4

MOLT-3 [17] = test: Cell cycle analysis, propidium iodide flow cytometry; assay type: cell-based, human; conditions: MOLT-3, IC50 dose, 24 h; vehicle control G0/G1 = 64.5%
How it was run: as §3

[18] = test system: non-tumor progenitor cells (CD34+); test: Cell cycle analysis, propidium iodide flow cytometry; assay type: cell-based; conditions: 24 h, within the IC50 ranges used to treat the leukemic cell lines
CCRF-CEM [19] = test: Hoechst 33342 nuclear morphological analysis of apoptosis; assay type: cell-based; conditions: Homo sapiens, 24 h, read-out: AP50 (50% induction of apoptosis), Hoechst 33342 staining (Hoe)
How it was run: as §1

CCRF-CEM [20] = test: Cell cycle analysis, propidium iodide flow cytometry; assay type: cell-based, human; conditions: IC50 dose, 24 h, vehicle control G0/G1 = 41.9%
How it was run: as §3

JURKAT [21] = test: Hoechst 33342 nuclear morphological analysis of apoptosis; assay type: cell-based; conditions: Homo sapiens, 24 h, read-out: AP50 (50% induction of apoptosis), Hoechst 33342 staining (Hoe)
How it was run: as §1

Q: Which results are given for `C(=C\c1ccccc1)/c1ccccc1` [Trans-Stilbene, Trans-stilbene]?
A: EC50 (THP-1 [1]): > 500 µM; The lowest dose of polyphenols at which there was a significant inhibition of cell proliferation compared to the vehicle control (CCRF-CEM [2]): 50 µM; Percentage of cells in G2/M phase of cell cycle (significant accumulation) (K562 [3]): G2/M =24.5%; EC50 (K562 [4]): 460 µM; EC50 (HL60): 50 µM; EC50 (non-tumor cells (CD34+) [5]; read-out: AP50 (50% induction of apoptosis), Caspase 3 activity assay (C3)): > 500 µM; The lowest dose of polyphenols at which there was a significant induction of apoptosis compared to the vehicle control (non-tumor cells (CD34+) [5]; CD34+ non-tumour control cells, caspase 3 activity, p<0.05): 250 µM; EC50 (JURKAT [6]; Homo sapiens, Jurkat, read-out: AP50 (50% induction of apoptosis), Caspase 3 activity assay (C3)): 250 µM; The lowest dose of polyphenols at which there was a significant induction of apoptosis compared to the vehicle control (JURKAT [6]; JURKAT, caspase 3 activity, p<0.05): 50 µM; The lowest dose of polyphenols at which there was a significant inhibition of cell proliferation compared to the vehicle control (K562 [7]): 50 µM; EC50 (non-tumor cells (CD34+) [8]): > 500 µM; EC50 (MOLT-3 [9]): 400 µM; Percentage of cells in G2/M phase of cell cycle (significant accumulation) (KG1a [10]): G2/M =23.7%; IC50 ([11]; read-out: IC50 (50% inhibition of cellular proliferation), CD34+ non-tumour control cells, 24 h treatment): 500 µM; The lowest dose of polyphenols at which there was a significant inhibition of cell proliferation compared to the vehicle control ([11]; CD34+ non-tumour control cells, doses 0, 2, 10, 50, 250, 500 µM, p<0.05): 250 µM; EC50 (U937 [12]): 225 µM; EC50 (U937 [13]; Homo sapiens, U-937, 24 h, read-out: AP50 (50% induction of apoptosis), Caspase 3 activity assay (C3)): 200 µM; The lowest dose of polyphenols at which there was a significant induction of apoptosis compared to the vehicle control (U937 [13]; U937, caspase 3 activity, 24 h, p<0.05): 50 µM; EC50 (KG1a [14]): 360 µM; IC50 (KG1a [15]; Homo sapiens, KG-1a, read-out: IC50 (50% inhibition of cellular proliferation)): 250 µM; The lowest dose of polyphenols at which there was a significant inhibition of cell proliferation compared to the vehicle control (KG1a [15]; KG1a, doses 0, 2, 10, 50, 250, 500 µM, p<0.05): 50 µM; EC50 (THP-1 [16]; Homo sapiens, THP-1, 24 h, read-out: AP50 (50% induction of apoptosis), Caspase 3 activity assay (C3)): > 500 µM; The lowest dose of polyphenols at which there was a significant induction of apoptosis compared to the vehicle control (THP-1 [16]; THP-1, caspase 3 activity, 24 h, p<0.05): 250 µM; Percentage of cells in G0/G1 phase of cell cycle (significant accumulation) (MOLT-3 [17]): G0/G1 = 69%; Cell cycle arrest in non-tumour control cells [18]: No Arrest ≤500µM; EC50 (CCRF-CEM [19]): 200 µM; Percentage of cells in G0/G1 phase of cell cycle (significant accumulation) (CCRF-CEM [20]): G0/G1 =49.1%; EC50 (JURKAT [21]): 310 µM

— paper PMC3873039 (Anti-Cancer Agents in Medicinal Chemistry, 2013)
